The results in this text go back to ChEMBL document CHEMBL2021897, “Synthesis and SAR of 1,3-thiazolyl thiophene and pyridine derivatives as potent, orally active and S1P₃-sparing S1P₁ agonists” (Bioorg Med Chem Lett, 2012).

Calls of active or inactive are those of the source. The rule behind the calls is not given here.

Sequence of Sphingosine 1-phosphate receptor 3 (Q99500 whole entry): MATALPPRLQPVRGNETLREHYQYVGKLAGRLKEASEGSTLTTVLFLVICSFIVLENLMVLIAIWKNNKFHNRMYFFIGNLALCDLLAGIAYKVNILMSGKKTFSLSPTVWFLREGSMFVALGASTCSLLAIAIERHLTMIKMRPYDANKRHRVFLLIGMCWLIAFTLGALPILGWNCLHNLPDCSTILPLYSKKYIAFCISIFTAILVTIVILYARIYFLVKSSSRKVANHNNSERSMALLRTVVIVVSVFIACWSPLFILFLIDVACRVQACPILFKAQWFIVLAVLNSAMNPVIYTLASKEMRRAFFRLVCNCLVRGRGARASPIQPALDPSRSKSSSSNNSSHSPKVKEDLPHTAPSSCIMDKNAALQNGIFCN

The subject of one test is Rattus norvegicus. Put plainly: Immunosuppressive activity in LEW rat transplanted with spleen cells of WKAH rat assessed as inhibition of enlargement of draining popliteal lymph node at 1 mg/kg, po qd for 4 days.
Details: not given
Format: functional. In a few lines: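 Spleen cells from WKAH rats were injected into the footpads of LEW rats to induce draining popliteal lymph node enlargement. Dosing was oral, once daily for four days from the day of cell injection (day 0). Lymph node weight was measured on day 4. Values are the mean of five rats; ID50 is derived from at least three doses.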
Consider `CCc1cc(CN2CC(C(=O)O)C2)sc1-c1cc(-c2ccc(Oc3ccccc3)cc2)no1`, for which the inhibition entry was “inactive”.

The test is the same for the next values; noted with them: 96 h.
On to `CCc1cc(CN2CC(C(=O)O)C2)sc1-c1cnc(-c2ccc(Oc3ccccc3)cc2)s1`, for which the inhibition in vivo (usually the drop in the measured response relative to a control, in per cent) at 1 mg/kg is 25%.
The same measure, in the same setting: the figure for `CCc1nc(CN2CC(C(=O)O)C2)ccc1-c1cnc(-c2ccc(OC(C)C)c(C)c2)s1` is 17%; for `CCc1nc(CN2CC(C(=O)O)C2)ccc1-c1ncc(-c2ccc(OC(C)C)c(C)c2)s1` it is 39%.
On the same count and under the same terms, the figure for `CCc1cc(CN2CC(C(=O)O)C2)sc1-c1ncc(-c2ccc(O[C@H](C)CC)c(C)c2)s1` is 27%; for `CCc1cc(CN2CC(C(=O)O)C2)sc1-c1cc(-c2ccc(Oc3ccccc3)cc2)on1` it is 2%.
With `CCc1cc(CN2CC(C(=O)O)C2)sc1-c1ncc(-c2ccc(OC(C)C)cc2)s1`, the inhibition in vivo at 1 mg/kg was 52%.

A further test concerns the target Sphingosine 1-phosphate receptor 3 (Homo sapiens, UniProt Q99500). Put plainly: Agonist activity at human S1P3 receptor by [S35]GTPgammaS binding assay. Type of test: functional.
Details: not given
Summed up: (§1)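 GTPγS binding at human S1P1 and S1P3 receptors. EC50 is the mean of two experimental determinations.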
Background: GTPγS is a poorly hydrolysed GTP analogue; its binding reports G protein activation.
`CCc1cc(CN2CC(C(=O)O)C2)sc1-c1cnc(-c2ccc(Oc3ccccc3)cc2)s1`: the EC50 (in general, the concentration giving half of the maximal effect) is over 20 µM.
Same read-out and setting: the value for `CCc1nc(CN2CC(C(=O)O)C2)ccc1-c1cnc(-c2ccc(OC(C)C)c(C)c2)s1` was over 20 µM.
Same read-out and setting: the value for `CCc1nc(CN2CC(C(=O)O)C2)ccc1-c1ncc(-c2ccc(OC(C)C)c(C)c2)s1` was over 20 µM; that for `CCc1cc(CN2CC(C(=O)O)C2)sc1-c1cc(-c2ccc(Oc3ccccc3)cc2)no1` was over 20 µM; that for `CCc1cc(CN2CC(C(=O)O)C2)sc1-c1ncc(-c2ccc(O[C@H](C)CC)c(C)c2)s1` was over 20 µM.
`CCc1cc(CN2CC(C(=O)O)C2)sc1-c1cc(-c2ccc(Oc3ccccc3)cc2)on1` returned an EC50 of over 20 µM.
Same read-out and setting: the value for `CCc1cc(CN2CC(C(=O)O)C2)sc1-c1ncc(-c2ccc(OC(C)C)cc2)s1` was over 20 µM.

For the next test, the target named is Sphingosine 1-phosphate receptor 1 (Homo sapiens, UniProt P21453). In words: Agonist activity at human S1P1 receptor by [S35]GTPgammaS binding assay. Type of test: functional.
Sequence of Sphingosine 1-phosphate receptor 1 (P21453 whole entry): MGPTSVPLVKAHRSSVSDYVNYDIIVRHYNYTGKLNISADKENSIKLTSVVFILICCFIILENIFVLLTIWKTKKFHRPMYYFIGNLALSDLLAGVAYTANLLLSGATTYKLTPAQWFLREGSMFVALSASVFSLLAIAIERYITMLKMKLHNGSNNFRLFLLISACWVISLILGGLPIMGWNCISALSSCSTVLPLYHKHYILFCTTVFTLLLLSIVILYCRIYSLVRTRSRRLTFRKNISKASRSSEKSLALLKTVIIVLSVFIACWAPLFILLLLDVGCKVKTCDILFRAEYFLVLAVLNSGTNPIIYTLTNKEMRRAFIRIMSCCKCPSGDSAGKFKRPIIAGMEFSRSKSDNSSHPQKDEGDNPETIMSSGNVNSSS
Details: not given
Summed up: as §1
`CCc1cc(CN2CC(C(=O)O)C2)sc1-c1cnc(-c2ccc(Oc3ccccc3)cc2)s1` had an EC50 of 0.035 µM.
The same measure, in the same setting: the figure for `CCc1nc(CN2CC(C(=O)O)C2)ccc1-c1cnc(-c2ccc(OC(C)C)c(C)c2)s1` is 0.0028 µM; for `CCc1nc(CN2CC(C(=O)O)C2)ccc1-c1ncc(-c2ccc(OC(C)C)c(C)c2)s1` it is 0.0055 µM.
On the same count and under the same terms, the value for `CCc1cc(CN2CC(C(=O)O)C2)sc1-c1cc(-c2ccc(Oc3ccccc3)cc2)no1` was 0.015 µM; that for `CCc1cc(CN2CC(C(=O)O)C2)sc1-c1ncc(-c2ccc(O[C@H](C)CC)c(C)c2)s1` was 0.008 µM; that for `CCc1cc(CN2CC(C(=O)O)C2)sc1-c1cc(-c2ccc(Oc3ccccc3)cc2)on1` was 0.022 µM.
Same read-out and setting: the value for `CCc1cc(CN2CC(C(=O)O)C2)sc1-c1ncc(-c2ccc(OC(C)C)cc2)s1` was 0.01 µM.
